Results as given in ChEMBL document CHEMBL2169847, “New tricks for an old natural product: discovery of highly potent evodiamine derivatives as novel antitumor agents by systemic structure-activity relationship analysis and biological evaluations” (J Med Chem, 2012).
Active and inactive are the calls of the source. The calls are words filed in the database; no cut-off is given here.

Columns and labels:
MDA-MB-435 = experiment: Cytotoxicity against human MDA-MB-435 cells incubated for 72 hrs by MTT assay; type: functional; details: MDA-MB-435, 72 h
Method in brief: (§1)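 MTT assay. Cells seeded at 5 × 10³/well and grown 24 h at 37 °C, 5% CO₂. Compounds added at several concentrations in triplicate wells, with 0.1% DMSO control, for 72 h. MTT then added for 4 h, formazan dissolved in DMSO, and absorbance read at 570 nm. GI₅₀ by Logit method; three experiments.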

HCT-116 = experiment: Cytotoxicity against human HCT116 cells incubated for 72 hrs by MTT assay; type: functional; details: HCT-116, 72 h; method in brief: as §1
A549 = experiment: Cytotoxicity against human A549 cells incubated for 72 hrs by MTT assay; type: functional; details: A549, 72 h; method in brief: as §1
[1] = biological target: T1, DNA topoisomerase 1 (Homo sapiens) (UniProt P11387); experiment: Inhibition of Top1 assessed as suppression of supercoiled pBR322 DNA relaxation measuring appearance of short DNA fragments at 100 uM incubated for 15 mins by electrophoresis method
T1 sequence (whole entry): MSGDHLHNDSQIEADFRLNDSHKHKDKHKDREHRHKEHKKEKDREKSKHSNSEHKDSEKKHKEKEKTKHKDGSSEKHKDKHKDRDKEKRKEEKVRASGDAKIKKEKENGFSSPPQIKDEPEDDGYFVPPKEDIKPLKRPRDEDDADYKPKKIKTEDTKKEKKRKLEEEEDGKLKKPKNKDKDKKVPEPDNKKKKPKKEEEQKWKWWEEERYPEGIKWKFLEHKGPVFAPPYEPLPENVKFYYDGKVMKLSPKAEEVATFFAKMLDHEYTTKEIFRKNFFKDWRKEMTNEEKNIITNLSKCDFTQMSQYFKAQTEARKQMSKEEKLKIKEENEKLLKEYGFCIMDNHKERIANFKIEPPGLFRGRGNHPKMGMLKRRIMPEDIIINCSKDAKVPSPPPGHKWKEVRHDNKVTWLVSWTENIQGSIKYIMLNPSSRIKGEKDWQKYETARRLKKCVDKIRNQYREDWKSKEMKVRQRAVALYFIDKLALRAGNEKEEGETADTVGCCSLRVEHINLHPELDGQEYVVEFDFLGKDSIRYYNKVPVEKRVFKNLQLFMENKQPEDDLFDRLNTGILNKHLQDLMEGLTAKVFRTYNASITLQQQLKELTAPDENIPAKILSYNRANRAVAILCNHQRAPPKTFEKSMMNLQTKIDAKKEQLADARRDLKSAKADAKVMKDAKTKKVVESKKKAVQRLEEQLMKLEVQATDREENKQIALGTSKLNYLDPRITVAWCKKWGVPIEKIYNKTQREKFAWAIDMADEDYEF

SMILES | GI50 (MDA-MB-435) [µM] | GI50 (HCT-116) [µM] | GI50 (A549) [µM] | inhibition [1]
Cc1ccc2c(c1)c1c(n2C(=O)c2ccc(Cl)cc2)C2N(CC1)C(=O)c1ccccc1N2C (configuration not stated) | 1.14 | 11.4 | > 200 | –
O=c1c2cc(F)ccc2nc2n1CCc1c-2[nH]c2ccccc12 | 15.9 | 20 | 47.2 | –
CN1c2ccccc2C(=O)N2CCc3c([nH]c4c([N+](=O)[O-])cc([N+](=O)[O-])cc34)C21 (configuration not stated) | 0.16 | > 200 | > 200 | –
CN1c2ccccc2C(=O)N2CCc3c([nH]c4ccc(F)cc34)C21 (configuration not stated) | 27.4 | 8.56 | 6.85 | –
Cc1ccc2[nH]c3c(c2c1)CCN1C(=O)c2ccccc2N(C)C31 (configuration not stated) | > 200 | > 200 | > 200 | –
COc1ccc2c(c1)C(=O)N1CCc3c([nH]c4ccc(OC)cc34)C1N2C (configuration not stated) | 9.8 | 0.033 | > 200 | –
CN1c2ccccc2C(=O)N2CCc3c([nH]c4ccc(Cl)cc34)C21 (configuration not stated) | > 200 | > 200 | > 200 | –
CN1c2ccccc2C(=O)N2CCc3c([nH]c4ccc(I)cc34)C21 (configuration not stated) | 0.26 | 0.78 | 11.4 | –
CN1c2ccccc2C(=O)N2CCc3c(n(C(=O)c4ccc(Cl)cc4)c4ccc(Br)cc34)C21 (configuration not stated) | 38.7 | 19.7 | 22.5 | –
CN1c2ccccc2C(=O)N2CCc3c([nH]c4ccc(OCC5CO5)cc34)C21 (configuration not stated) | 0.61 | 2.98 | 48.9 | –
CN1c2ccccc2C(=O)N2CCc3c([nH]c4ccc(Br)cc34)C21 (configuration not stated) | 37.6 | > 200 | > 200 | –
COc1ccc2[nH]c3c(c2c1)CCN1C(=O)c2c(OC)cccc2N(C)C31 (configuration not stated) | 21 | 42 | 98 | –
CC[C@@]1(O)C(=O)OCc2c1cc1n(c2=O)Cc2cc3c(CN(C)C)c(O)ccc3nc2-1 [TOPOTECAN] | 0.034 | 0.4 | 3.96 | –
CCCOc1ccc2[nH]c3c(c2c1)CCN1C(=O)c2ccccc2N(C)C31 (configuration not stated) | 3.07 | 8.05 | > 200 | –
CN1c2ccc(Br)cc2C(=O)N2CCc3c(n(C(=O)c4ccc(Cl)cc4)c4ccccc34)C21 (configuration not stated) | 8.72 | 39.7 | > 200 | –
CC(=O)Nc1ccc2c(c1)C(=O)N1CCc3c([nH]c4ccccc34)C1N2C (configuration not stated) | 59.1 | 70.5 | > 200 | –
O=C1c2ccccc2OC2c3[nH]c4ccccc4c3CCN12 (configuration not stated) | 3.13 | 3.03 | 2.4 | –
C#CCN(CC#C)c1ccc2c(c1)C(=O)N1CCc3c([nH]c4ccccc34)C1N2C (configuration not stated) | 2.03 | 0.21 | > 200 | –
CN1c2ccc(N)cc2C(=O)N2CCc3c([nH]c4ccccc34)C21 (configuration not stated) | 0.15 | 8.92 | > 200 | Active

SMILES | GI50 (MDA-MB-435) [µM] | GI50 (HCT-116) [µM] | GI50 (A549) [µM] | inhibition [1]
CN1c2ccccc2C(=O)N2CCc3c([nH]c4ccc([N+](=O)[O-])cc34)C21 (configuration not stated) | > 200 | > 200 | > 200 | –
COc1ccc2[nH]c3c(c2c1)CCN1C(=O)c2cc(F)ccc2NC31 (configuration not stated) | 18.5 | 26.7 | 60.1 | –
COc1ccc2[nH]c3c(c2c1)CCN1C(=O)c2ccccc2N(C)C31 (configuration not stated) | 8.97 | > 200 | > 200 | –
CN1c2ccccc2C(=O)N2CCc3c([nH]c4ccc(OC(=O)C5CC5)cc34)C21 (configuration not stated) | 0.08 | 0.01 | 1.9 | –
COc1ccc2c(c1)C(=O)N1CCc3c([nH]c4ccc(O)cc34)C1N2C (configuration not stated) | 0.66 | 0.07 | 1.6 | –
CN1c2ccc(Br)cc2C(=O)N2CCc3c([nH]c4ccccc34)C21 (configuration not stated) | 1.5 | 14.1 | 14.5 | –
Cc1cccc2c1C(=O)N1CCc3c([nH]c4ccccc34)C1N2C (configuration not stated) | 20.2 | 13.1 | 14.3 | –
COc1ccc2[nH]c3c(c2c1)CCN1C(=O)c2cc([N+](=O)[O-])ccc2N(C)C31 (configuration not stated) | > 200 | 0.15 | > 200 | –
CN1c2ccc([N+](=O)[O-])cc2C(=O)N2CCc3c([nH]c4ccccc34)C21 (configuration not stated) | > 200 | > 200 | > 200 | –
COc1ccc2[nH]c3c(c2c1)CCn1c-3nc2ccc(F)cc2c1=O | > 200 | 138 | > 200 | –
Cc1ccc2c(c1)C(=O)N1CCc3c([nH]c4ccccc34)C1N2C (configuration not stated) | 0.32 | 0.61 | 32.2 | –
CN1c2cccc(F)c2C(=O)N2CCc3c([nH]c4ccccc34)C21 (configuration not stated) | 42.6 | > 200 | 200 | –
CN1c2cc(Cl)ccc2C(=O)N2CCc3c([nH]c4ccccc34)C21 (configuration not stated) | > 200 | > 200 | > 200 | –
COc1ccc2[nH]c3c(c2c1)CCN1C(=S)c2ccccc2N(C)C31 (configuration not stated) | 3.69 | 21.4 | 106 | –
CN1c2ccccc2C(=S)N2CCc3c([nH]c4ccccc34)C21 (configuration not stated) | 12.2 | 46.5 | 90.7 | –
CN1c2ccccc2C(=O)N2CCc3c(n(C(=O)c4ccc(Cl)cc4)c4ccc(Cl)cc34)C21 (configuration not stated) | 72.7 | > 200 | > 200 | –
CN1c2ccc(I)cc2C(=O)N2CCc3c([nH]c4ccccc34)C21 (configuration not stated) | 2.94 | > 200 | > 200 | –
COc1ccc2[nH]c3c(c2c1)CCN1C(=O)c2cc(F)ccc2N(C)C31 (configuration not stated) | < 0.003 | 0.78 | 200 | –
CN1c2ccccc2CN2CCc3c([nH]c4ccccc34)C21 (configuration not stated) | 16.2 | > 200 | > 200 | –

SMILES | GI50 (MDA-MB-435) [µM] | GI50 (HCT-116) [µM] | GI50 (A549) [µM] | inhibition [1]
CCc1c2c(nc3ccc(OC(=O)N4CCC(N5CCCCC5)CC4)cc13)-c1cc3c(c(=O)n1C2)COC(=O)[C@]3(O)CC [IRINOTECAN] | 12.2 | 7.1 | 5 | –
C#CCOc1ccc2[nH]c3c(c2c1)CCN1C(=O)c2ccccc2N(C)C31 (configuration not stated) | 4.39 | 14 | > 200 | –
CN1c2ccc(N3CCC3)cc2C(=O)N2CCc3c([nH]c4ccccc34)C21 (configuration not stated) | 0.2 | 3.85 | > 200 | –
CN1c2ccccc2C(=S)N2CCc3c(n(C(=O)c4ccc(Cl)cc4)c4ccccc34)C21 (configuration not stated) | > 200 | > 200 | > 200 | –
CN1c2ccccc2C(=O)N2CCc3c(n(C(=O)c4ccc(Cl)cc4)c4ccc(O)cc34)C21 (configuration not stated) | < 0.002 | 0.05 | 26.6 | –
COc1ccc2c(c1)c1c(n2C(=O)c2ccc(Cl)cc2)C2N(CC1)C(=O)c1ccccc1N2C (configuration not stated) | 11.8 | 71 | 87.2 | –
CCOc1ccc2[nH]c3c(c2c1)CCN1C(=O)c2ccccc2N(C)C31 (configuration not stated) | 5.93 | 19.2 | > 200 | –
CN1c2ccc(NC(=O)C3CC3)cc2C(=O)N2CCc3c([nH]c4ccccc34)C21 (configuration not stated) | > 200 | 187 | > 200 | –
CN1c2ccccc2C(=O)N2CCc3c([nH]c4ccc(OCc5ccccc5)cc34)C21 (configuration not stated) | 41.2 | > 200 | > 200 | –
COc1ccc2[nH]c3c(c2c1)CCN1C(=O)c2cc(Cl)ccc2N(C)C31 (configuration not stated) | 2 | 0.004 | 13 | –
COc1ccc2c(c1)N(C)C1c3[nH]c4ccccc4c3CCN1C2=O (configuration not stated) | > 200 | > 200 | > 200 | –
CN1c2cccc(Cl)c2C(=O)N2CCc3c([nH]c4ccccc34)C21 (configuration not stated) | 1.43 | 4.56 | 5.65 | –
COc1ccc2c(c1)C(=O)N1CCc3c([nH]c4ccccc34)C1N2C (configuration not stated) | 0.29 | 1.25 | 0.94 | –
COc1ccc2c(c1)C(=O)N1CCc3c(n(C(=O)c4ccc(Cl)cc4)c4ccccc34)C1N2C (configuration not stated) | 184 | 88.7 | > 200 | –
COc1cc2c(cc1OC)N(C)C1c3[nH]c4ccccc4c3CCN1C2=O (configuration not stated) | 8.97 | > 200 | > 200 | –
O=C1c2ccccc2OC2c3c(c4ccccc4n3C(=O)c3ccc(Cl)cc3)CCN12 (configuration not stated) | > 200 | > 200 | > 200 | –
O=C1c2cc(F)ccc2NC2c3[nH]c4ccccc4c3CCN12 (configuration not stated) | > 200 | > 200 | > 200 | –
COc1cccc2c1C(=O)N1CCc3c([nH]c4ccccc34)C1N2C (configuration not stated) | 22.3 | 19.7 | 128 | –
CN1c2ccccc2CN2CCc3c(n(C(=O)c4ccc(Cl)cc4)c4ccccc34)C21 (configuration not stated) | 96 | > 200 | > 200 | –
